Data on 26 compounds can be found in ChEMBL document CHEMBL1139624, “Synthesis and evaluation of isatin derivatives as effective SARS coronavirus 3CL protease inhibitors” (Bioorg Med Chem Lett, 2005).

In one test the target is Replicase polyprotein 1a (Severe acute respiratory syndrome-related coronavirus) (UniProt P0C6U8). The test is described as follows: In vitro percent inhibition against SARS coronavirus main protease (SARS CoV 3C-like protease) at 20 uM.
Settings: not given
In a few lines:
(§1)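 FRET assay with 50 nM 3CLpro preincubated 10 min at room temperature with inhibitor at 20 μM in pH 7.5 Tris–HCl/NaCl/EDTA/DTT/β-ME buffer. Percent inhibition was taken from the initial velocity.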
As to `COc1ccc2c(c1)C(=O)C(=O)N2Cc1cc2ccccc2o1`, the inhibition (usually the change of the read-out against control, counted positive when it falls) was determined as 13%.
On the same count and under the same terms, under `Nc1cccc2c1N(Cc1cc3ccccc3s1)C(=O)C2=O` stands 31%; under `Cc1noc(C)c1CN1C(=O)C(=O)c2cc(C(N)=O)ccc21`, 25%.
Same read-out and setting: as for `Cc1cc2c(c([N+](=O)[O-])c1)N(CC(=O)c1cc3ccccc3s1)C(=O)C2=O`, the figure is 40%; as for `Cc1cc2c(c([N+](=O)[O-])c1)N(Cc1cc3ccccc3s1)C(=O)C2=O`, 39%; as for `O=C1C(=O)N(Cc2cc3ccccc3s2)c2c(Cl)ccc(Cl)c21`, 46%.
On the same count and under the same terms, as for `O=C(NC1CCCCC1)c1ccc(CN2C(=O)C(=O)c3cc(I)ccc32)s1`, the figure is 36%; as for `O=C(Nc1ccc(F)cc1F)c1ccc(CN2C(=O)C(=O)c3cc(I)ccc32)s1`, 32%; as for `COc1ccc2c(c1)C(=O)C(=O)N2Cc1cc2ccccc2s1`, 27%.
In the case of `CC(C)NC(=O)c1ccc(CN2C(=O)C(=O)c3cc(I)ccc32)s1`, the inhibition was found to be 47%.
Same read-out and setting: under `Nc1ccc2c(c1)C(=O)C(=O)N2CC(=O)c1cc2ccccc2s1` stands 40%.
Still for that read-out and setting: as for `O=C(Nc1ccc(F)cc1)c1ccc(CN2C(=O)C(=O)c3cc(I)ccc32)s1`, the figure is 46%; as for `O=C1C(=O)N(Cc2cc3ccccc3o2)c2ccc([N+](=O)[O-])cc21`, 24%.

Test system in a further test: not listed separately
The test is described as follows: In vitro inhibitory concentration against Papain (cysteine protease). Set-up: species or system Carica papaya.
Settings: not given
Turning to `O=C1C(=O)N(Cc2cc3ccccc3s2)c2ccc(I)cc21`, it took 87.2 µM to reach half-maximal inhibition (IC50). This lies in the double-digit micromolar range.
On the same count and under the same terms, under `O=C1C(=O)N(Cc2cc3ccccc3s2)c2c(Br)cccc21` stands 103 µM.

For the next test, the target named is T1, Replicase polyprotein 1a (Severe acute respiratory syndrome-related coronavirus, UniProt P0C6U8). Briefly: In vitro inhibitory concentration against SARS coronavirus main protease (SARS CoV 3C-like protease) at 20 uM.
Settings: not given
In a few lines: as §1
Regarding `O=C1C(=O)N(CC2COc3ccccc3O2)c2ccc(I)cc21` (stereo not given), the half-inhibitory concentration (IC50) (in general, the point on the concentration scale where inhibition reaches its midpoint) was 13.5 µM.

Another test has as its target Replicase polyprotein 1a (Severe acute respiratory syndrome-related coronavirus) (UniProt P0C6U8). Briefly: In vitro percent inhibition against SARS coronavirus main protease (SARS CoV 3C-like protease). As to conditions: concentration not given here. In a few lines: as §1
On to `O=C1C(=O)N(Cc2cc3ccccc3o2)c2ccc(I)cc21`, for which the inhibition came to 13%.

The next test addresses T1, Replicase polyprotein 1a. Briefly: In vitro inhibitory concentration SARS coronavirus main protease (SARS CoV 3C-like protease).
Settings: not given
As to `O=C1C(=O)N(Cc2cc3ccccc3s2)c2c(Br)cccc21`, inhibition was half-maximal at 0.98 µM (IC50).

Test system in another test: not listed separately
Briefly: In vitro inhibitory concentration against Trypsin (serine protease).
Settings: not given
A digest of the protocol: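 Trypsin counter-screen run with 9 nM enzyme and 200 μM substrate.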
Consider `O=C1C(=O)N(Cc2cc3ccccc3s2)c2ccc(I)cc21`, for which the IC50 was determined as 243 µM.
The same measure, in the same setting: under `O=C1C(=O)N(Cc2cc3ccccc3s2)c2c(Br)cccc21` stands 362 µM.

The target of another test is T1, Replicase polyprotein 1a. Briefly: In vitro inhibitory concentration against SARS coronavirus main protease (SARS CoV 3C-like protease).
Settings: not given
`O=C1C(=O)N(C/C=C/c2cc3ccccc3s2)c2ccc(I)cc21` registered an IC50 of 23.5 µM.
Same read-out and setting: as for `O=C1C(=O)N(Cc2cc3ccccc3s2)c2ccc(F)cc21`, the figure is 4.82 µM; as for `O=C1C(=O)N(Cc2cc3ccccc3s2)c2ccccc21`, 13.1 µM; as for `O=C1C(=O)N(Cc2ccc(F)cc2Cl)c2ccc(I)cc21`, 9.4 µM.
Take `O=C1C(=O)N(Cc2cc3ccccc3s2)c2ccc(I)cc21`: the half-inhibitory concentration (IC50) was 0.95 µM.
In turn, `O=C(Nc1ccc(Cl)cc1)c1ccc(CN2C(=O)C(=O)c3cc(I)ccc32)s1` yielded a concentration for half-maximal inhibition (IC50) of 12.6 µM.
Same read-out and setting: under `O=C1C(=O)N(Cc2cc3ccccc3s2)c2cccc(Cl)c21` stands 11.2 µM; under `O=C1C(=O)N(Cc2cc3ccccc3s2)c2c1cccc2[N+](=O)[O-]`, 2 µM.
Same read-out and setting: as for `Cc1noc(C)c1CN1C(=O)C(=O)c2cc(C#N)ccc21`, the figure is 7.2 µM; as for `O=C1C(=O)N(Cc2ccc(C(=O)N3CCCCC3)s2)c2ccc(I)cc21`, 17.5 µM.
